SENP7 inh – inhibitors of human SENP7 protease; AID 434973; recombinant SENP7, Z-RLRGG-aminoluciferin luminescence, 40 min; inhibition, % at 5 µM; Q9BQF6; actives 1.5% (n = 330,000);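 active = inhibition above about 50% at the single test dose, limit read from the data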;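 note: plate controls were DMSO with enzyme for no effect and no enzyme buffer wells for full effect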
SENP8 block-1 – inhibitors of human SENP8 protease. Q96LD8. purified SENP8, Z-RLRGG-aminoluciferin cleavage, luminescence. inhibition, % at 10 µM. actives 1.2% (n = 330,000). AID 2540; in the data active = inhibition above about 50%
Target sequence (Q96LD8 whole entry, looked up): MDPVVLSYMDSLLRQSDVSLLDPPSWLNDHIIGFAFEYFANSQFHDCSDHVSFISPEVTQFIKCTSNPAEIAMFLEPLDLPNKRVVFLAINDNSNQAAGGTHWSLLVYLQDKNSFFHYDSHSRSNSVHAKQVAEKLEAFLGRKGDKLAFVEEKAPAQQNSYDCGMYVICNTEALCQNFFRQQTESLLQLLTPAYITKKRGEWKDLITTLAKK
SENP8 block-2 – inhibitors of human SENP8 protease. Q96LD8. recombinant SENP8, Nedd8 substrate fluorescence. inhibition, % at 20 µM. actives 0.64% (n = 360,000). AID 602440; in the data active = inhibition mostly above about 40%, no sharp cut-off; inactive = mostly below about 27%
SENP6 block – SENP6 protease inhibition; inhibition, % at 10 µM; Q9GZR1; actives 1.8% (n = 330,000); Recombinant SENP6 catalytic domain, aminoluciferin luminescence; AID 2599;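 active = inhibition above about 50% at the single tested dose, limit read from the data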;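 note: plate controls were DMSO wells with enzyme for no effect and DMSO wells lacking enzyme for full effect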
SENP1 FRET inh – blocks the human SENP1 SUMO protease catalytic domain. actives 0.21% (n = 360,000). AID 624204. Q9P0U3. inhibition, % at 10 µM. recombinant SENP1 catalytic domain, CyPet-SUMO1-YPet FRET cleavage;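 active = inhibition at least 30% at 10 µM, raw YFP signal under a set limit, fluorescence ratio 0.5 to 1.5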;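 note: 0% = enzyme with DMSO and 100% = no enzyme wells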
Target sequence (Q9P0U3 419-644 limits assumed): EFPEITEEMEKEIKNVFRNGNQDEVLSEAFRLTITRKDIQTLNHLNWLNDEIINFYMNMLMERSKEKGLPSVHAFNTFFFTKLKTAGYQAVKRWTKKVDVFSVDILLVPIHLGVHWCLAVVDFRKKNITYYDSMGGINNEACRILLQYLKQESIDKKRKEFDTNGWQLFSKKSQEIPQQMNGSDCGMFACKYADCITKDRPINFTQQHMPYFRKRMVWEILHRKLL
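Assay system: hSENP1 catalytic domain, recombinant. Amount: SENP1 enzyme, 20 pM final. Schedule: 50 min reaction, RT, dark. Technique: FRET, CFP and YFP emission. Control set: no-enzyme wells low, DMSO-plus-enzyme wells high control.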
SENP8 conf – SENP8 (human) inhibition, single concentration confirmation | shares compounds with SENP8 block-2 | purified SENP8, Nedd8-AMC/pro-Nedd8 cleavage fluorescence, 30 min | inhibition, % at 25 µM | actives 15% (n = 1,400) | AID 624319; in the data active = inhibition mostly above about 39%, no sharp cut-off; inactive = mostly below about 34%
Numbers without * were called inactive. Hits are enriched below; roughly 2.5% of the tested compounds scored in any of these assays.

Results for CCOC(=O)C1(Cc2cccc(F)c2)CCN(Cc2cnn(CC)c2C)CC1 ?
SENP7 inh: -0.8; SENP8 block-1: 1.7; SENP8 block-2: 8.1; SENP6 block: 4.6; SENP1 FRET inh: 1.5

What do the screens show for `CC(=O)NN1C(=O)/C(=C\c2ccccc2)SC1=S`?
SENP7 inh: 5.9; SENP8 block-1: -4.2; SENP8 block-2: 27.7; SENP6 block: -6.2; SENP1 FRET inh: 4.4

How did Nc1c(NCCCN2CCOCC2)c2ccccc2oc1=O do in these assays?
SENP7 inh: 0.5; SENP8 block-1: 4.3; SENP8 block-2: 37.5*; SENP6 block: 5.2; SENP1 FRET inh: 0.2; SENP8 conf: -6.5

What do the screens show for `Nc1nc(SCC(=O)N2CCCC2)[nH]c(=O)c1-c1ccccc1`?
SENP7 inh: 1.5; SENP8 block-1: -2.7; SENP8 block-2: 24.3; SENP6 block: -16.6; SENP1 FRET inh: -0.1

How did O=[N+]([O-])c1ccc(N2CCCC2)cc1NC(c1ccccc1)c1ccccc1 do in these assays?
SENP7 inh: 1.6; SENP8 block-1: -3.0; SENP8 block-2: 56.4*; SENP6 block: -2.9; SENP1 FRET inh: 2.0; SENP8 conf: 8.2

How did CCOC(=O)[C@]12CCCC=C1N(CCC1=CCCCC1)C(=O)[C@H](CC(=O)NCCCN1CCCC1=O)C2 do in these assays?
SENP8 block-2: 41.6*; SENP1 FRET inh: 0.3; SENP8 conf: 8.9

How did Cc1nc(CS(=O)(=O)c2ccccn2)sc1C(=O)NNC(=O)c1c(F)cccc1Cl do in these assays?
SENP7 inh: 6.7; SENP8 block-1: -0.4; SENP8 block-2: 42.4*; SENP6 block: 0.6; SENP1 FRET inh: 1.9; SENP8 conf: 13.7

Results for Cc1ccc(NC(=O)CSCc2c(C)noc2C)cc1C ?
SENP7 inh: -11.1; SENP8 block-1: -7.2; SENP8 block-2: 40.2*; SENP6 block: -16.6; SENP1 FRET inh: 0.0; SENP8 conf: 24.6

Results for O=C(c1cc([N+](=O)[O-])ccc1N1CCCCC1)N1CCCCC1 ?
SENP7 inh: 5.3; SENP8 block-1: 9.1; SENP8 block-2: 13.5; SENP6 block: -1.6; SENP1 FRET inh: -1.8

Results for CN(C)c1ccc(N2CN=C3SCC(=O)N3C2)cc1 ?
SENP7 inh: 9.5; SENP8 block-1: -0.8; SENP8 block-2: 52.4*; SENP6 block: 5.7; SENP1 FRET inh: 2.9; SENP8 conf: 16.9

How did O=C1C(Nc2ccccc2)=C(NS(=O)(=O)c2ccccc2)C(=O)c2ccccc21 do in these assays?
SENP7 inh: 8.8; SENP8 block-1: 9.1; SENP8 block-2: 38.8; SENP6 block: 13.7; SENP1 FRET inh: 0.2

Results for O=C1CC(SC(=S)C2CCCC2=O)C(=O)N1 (centres undefined) ?
SENP8 block-2: 40.6*; SENP1 FRET inh: 14.6; SENP8 conf: 26.5

How did CC(=O)Nc1ccc(Nc2ncc([N+](=O)[O-])c(Nc3ccc(NC(C)=O)cc3)n2)cc1 do in these assays?
SENP7 inh: -3.7; SENP8 block-1: -4.0; SENP8 block-2: 43.9*; SENP6 block: -5.4; SENP1 FRET inh: 7.2; SENP8 conf: 8.4

What do the screens show for `CCOc1ccccc1OCCCC(=O)Nc1cc(S(=O)(=O)N2CCCCC2)ccc1C`?
SENP8 block-2: 19.3; SENP1 FRET inh: 1.5

How did O=C(Nc1ccc(N2CCOCC2)cc1)C1CCN(S(=O)(=O)Cc2ccccc2)CC1 do in these assays?
SENP7 inh: 2.1; SENP8 block-1: 2.7; SENP8 block-2: 40.2*; SENP6 block: -10.6; SENP1 FRET inh: 0.8; SENP8 conf: 6.8

What do the screens show for `COc1ccc(-c2nnc(NC(=O)c3c(OC)cccc3OC)s2)cc1`?
SENP7 inh: -9.1; SENP8 block-1: -0.9; SENP8 block-2: -230.6; SENP6 block: 11.9; SENP1 FRET inh: 0.5

What do the screens show for `O=c1ccn([C@@H]2O[C@H](CNCc3cccn3-c3nccs3)[C@@H](O)[C@H]2O)c(=O)[nH]1`?
SENP8 block-2: 33.9; SENP1 FRET inh: -0.9

Results for COc1cccc(-c2cc(C(=O)N3CCc4ccccc4C3)no2)c1 ?
SENP7 inh: 7.5; SENP8 block-1: 2.6; SENP8 block-2: 58.1*; SENP6 block: 35.0; SENP1 FRET inh: -12.4; SENP8 conf: 78.0*

How did COC(=O)c1c(NC(=O)c2cccs2)sc2c1CCC(C)C2 (centres undefined) do in these assays?
SENP7 inh: -4.5; SENP8 block-1: -6.8; SENP8 block-2: -395.7; SENP6 block: -3.7; SENP1 FRET inh: -0.3

Results for O=C(CCCC(=O)N/N=C\c1ccccn1)N/N=C\c1ccccn1 ?
SENP7 inh: 3.6; SENP8 block-1: -0.9; SENP8 block-2: 5.2; SENP6 block: -1.7; SENP1 FRET inh: 0.8

Results for O=C(CSc1ccccn1)N/N=C/c1ccccc1[N+](=O)[O-] ?
SENP7 inh: 0.0; SENP8 block-1: -13.4; SENP8 block-2: 5.6; SENP6 block: -15.1; SENP1 FRET inh: -0.1

How did COc1ccc(CC(=O)NNC2=Nc3cccc4cccc2c34)cc1OC do in these assays?
SENP7 inh: 4.0; SENP8 block-1: 6.6; SENP8 block-2: -46.9; SENP6 block: 15.3; SENP1 FRET inh: -144.3

Results for COC(=O)c1sccc1NC(=O)c1ccc2c(c1)OCO2 ?
SENP7 inh: 6.0; SENP8 block-1: -23.8; SENP8 block-2: -59.7; SENP6 block: -5.1; SENP1 FRET inh: 2.1

Results for c1ccc(-c2nnc(-c3ccncc3)o2)cc1 ?
SENP7 inh: -6.4; SENP8 block-1: -1.6; SENP8 block-2: 39.2; SENP6 block: 5.9; SENP1 FRET inh: 0.2

How did CNc1ccc(/C=C2\COc3ccccc3C2=O)cc1[N+](=O)[O-] do in these assays?
SENP7 inh: -18.3; SENP8 block-1: -6.4; SENP8 block-2: 50.2*; SENP6 block: -7.7; SENP1 FRET inh: 5.6; SENP8 conf: 14.3

What do the screens show for `CC(=O)Oc1c(C)c(=O)n(C)c2ccccc12`?
SENP7 inh: 3.0; SENP8 block-1: -4.6; SENP8 block-2: -3.2; SENP6 block: 0.7; SENP1 FRET inh: 1.9

Results for Cc1c(C)c(C)c(C(=O)C2CCN(c3ccc([N+](=O)[O-])cn3)CC2)c(C)c1C ?
SENP7 inh: 0.2; SENP8 block-1: 6.3; SENP8 block-2: 44.0*; SENP6 block: 5.4; SENP1 FRET inh: -3.9; SENP8 conf: 16.0

What do the screens show for `COc1ccccc1N(CC(=O)NC1CCCC1)C(=O)c1csnn1`?
SENP7 inh: -0.5; SENP8 block-1: 1.8; SENP8 block-2: 44.7*; SENP6 block: 2.8; SENP1 FRET inh: 1.0; SENP8 conf: 3.1

How did CNC(=S)N/N=C/c1ccc(-c2ccc(Cl)c([N+](=O)[O-])c2)o1 do in these assays?
SENP7 inh: 2.8; SENP8 block-1: 13.7; SENP8 block-2: 33.1*; SENP6 block: 13.6; SENP1 FRET inh: -0.2; SENP8 conf: 1.2

How did O=C(O)c1ccc2c(c1)C(=O)N(Cc1ccco1)C2=O do in these assays?
SENP7 inh: 1.7; SENP8 block-1: -12.2; SENP8 block-2: 18.4; SENP6 block: 1.3; SENP1 FRET inh: 4.3

From PubChem
